# Data published in ChEMBL document CHEMBL1821653, “Alcohol-, diol-, and carbohydrate-substituted indenoisoquinolines as topoisomerase I inhibitors: investigating the relationships involving stereochemistry, hydrogen bonding, and biological activity” (2011).
# Molecular target: T1, DNA topoisomerase 1 (Homo sapiens) (UniProt P11387)
# T1 sequence (whole entry): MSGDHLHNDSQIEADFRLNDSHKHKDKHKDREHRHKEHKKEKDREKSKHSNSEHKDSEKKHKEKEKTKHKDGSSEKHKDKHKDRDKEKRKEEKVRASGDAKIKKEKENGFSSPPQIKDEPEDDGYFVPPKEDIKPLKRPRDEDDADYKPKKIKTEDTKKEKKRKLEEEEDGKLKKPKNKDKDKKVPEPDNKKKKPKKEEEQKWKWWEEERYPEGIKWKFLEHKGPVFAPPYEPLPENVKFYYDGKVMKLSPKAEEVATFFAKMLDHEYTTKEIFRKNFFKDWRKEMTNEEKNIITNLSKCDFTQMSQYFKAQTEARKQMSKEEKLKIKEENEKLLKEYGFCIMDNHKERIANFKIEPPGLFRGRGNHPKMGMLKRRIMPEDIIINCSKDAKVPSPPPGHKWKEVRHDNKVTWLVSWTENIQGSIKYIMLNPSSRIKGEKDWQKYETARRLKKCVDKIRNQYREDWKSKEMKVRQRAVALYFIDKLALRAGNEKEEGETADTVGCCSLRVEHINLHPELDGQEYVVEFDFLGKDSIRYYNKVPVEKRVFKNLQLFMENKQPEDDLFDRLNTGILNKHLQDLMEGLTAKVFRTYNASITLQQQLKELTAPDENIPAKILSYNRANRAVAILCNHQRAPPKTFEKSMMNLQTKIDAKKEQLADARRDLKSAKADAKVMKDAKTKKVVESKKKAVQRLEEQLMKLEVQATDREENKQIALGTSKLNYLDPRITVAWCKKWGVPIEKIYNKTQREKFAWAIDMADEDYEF
# Assay: Inhibition of recombinant human TOP1 mediated DNA cleavage after 20 mins by gel electrophoresis relative to camptothecin
# Set-up: concentration or dose not given beside the values
# Procedure, shortened: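 117-bp oligonucleotide containing Top1 cleavage sites, 3'-end labeled with [α-32P]-dGTP by Klenow fill-in. About 2 nM substrate incubated with recombinant Top1 and various compound concentrations for 20 min at 25 °C in 10 mM Tris-HCl pH 7.5, 50 mM KCl, 5 mM MgCl2, 0.1 mM EDTA, 15 μg/mL BSA. Stopped with 0.5% SDS, run on 20% denaturing PAGE, phosphorimaged.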
row,SMILES,inhibition [%]
1,O=C1c2ccccc2-c2c1c1ccccc1c(=O)n2C[C@@H](O)[C@H](O)[C@H](O)CO,50
2,O=C1c2ccccc2-c2c1c1ccccc1c(=O)n2C[C@@H](O)[C@@H](O)[C@H](O)CO,75
3,CC(CO)n1c2c(c3ccccc3c1=O)C(=O)c1ccccc1-2 (racemic),20
4,O=C1c2ccccc2-c2c1c1ccccc1c(=O)n2C[C@H](O)CO,75
5,O=C1c2ccccc2-c2c1c1ccccc1c(=O)n2C[C@H](O)[C@@H](O)[C@@H](O)[C@H](O)CO,20
6,O=C1c2ccccc2-c2c1c1ccccc1c(=O)n2C[C@H](O)[C@@H](O)[C@H](O)[C@H](O)CO,50
7,NCC(O)Cn1c2c(c3ccccc3c1=O)C(=O)c1ccccc1-2 (racemic),50
8,O=C1c2ccccc2-c2c1c1ccc([N+](=O)[O-])cc1c(=O)n2C[C@H](O)[C@@H](O)[C@H](O)[C@H](O)CO,> 95
9,O=C1c2ccccc2-c2c1c1ccccc1c(=O)n2C[C@@H](O)[C@@H](O)[C@H](O)[C@H](O)CO,20
10,C[C@@H](CO)n1c2c(c3ccccc3c1=O)C(=O)c1ccccc1-2,50
11,O=C1c2ccccc2-c2c1c1ccccc1c(=O)n2C[C@@H](O)CO,50
12,COc1cc2c3c(n(CCCN4CCOCC4)c(=O)c2cc1OC)-c1cc2c(cc1C3=O)OCO2 [INDOTECAN],> 95
13,C[C@@H](O)Cn1c2c(c3ccccc3c1=O)C(=O)c1ccccc1-2,75

# Tested on: HOP-62
# Assay: Antiproliferative activity against human HOP62 cells by SRB assay
# Assay type: functional
# Procedure, shortened: (§1)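 NCI 60-cell-line human tumor panel. Compounds first screened at one dose of 10^-5 M. Selected compounds then tested at five concentrations from 10^-8 to 10^-4 M. GI50 is the concentration giving 50% growth inhibition. GI50 values outside the tested range are assigned 10^-8 M or 10^-4 M.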
row,SMILES,GI50 [µM]
1,O=C1c2ccccc2-c2c1c1ccccc1c(=O)n2C[C@@H](O)[C@H](O)[C@H](O)CO,8.71
2,O=C1c2ccccc2-c2c1c1ccccc1c(=O)n2C[C@@H](O)[C@@H](O)[C@H](O)CO,6.46
3,CC(CO)n1c2c(c3ccccc3c1=O)C(=O)c1ccccc1-2 (racemic),17.6
4,O=C1c2ccccc2-c2c1c1ccccc1c(=O)n2C[C@H](O)CO,5.01
5,NCC(O)Cn1c2c(c3ccccc3c1=O)C(=O)c1ccccc1-2 (racemic),0.276
6,O=C1c2ccccc2-c2c1c1ccc([N+](=O)[O-])cc1c(=O)n2C[C@H](O)[C@@H](O)[C@H](O)[C@H](O)CO,7.35
7,O=C1c2ccccc2-c2c1c1ccccc1c(=O)n2C[C@@H](O)CO,3.79
8,C[C@@H](O)Cn1c2c(c3ccccc3c1=O)C(=O)c1ccccc1-2,3.39

# Tested on: HCT-116
# Assay: Antiproliferative activity against human HCT116 cells by SRB assay
# Assay type: functional
# Procedure, shortened: as §1
row,SMILES,GI50 [µM]
1,O=C1c2ccccc2-c2c1c1ccccc1c(=O)n2C[C@@H](O)[C@@H](O)[C@H](O)CO,3.39
2,CC(CO)n1c2c(c3ccccc3c1=O)C(=O)c1ccccc1-2 (racemic),15.9
3,NCC(O)Cn1c2c(c3ccccc3c1=O)C(=O)c1ccccc1-2 (racemic),0.263
4,O=C1c2ccccc2-c2c1c1ccc([N+](=O)[O-])cc1c(=O)n2C[C@H](O)[C@@H](O)[C@H](O)[C@H](O)CO,5.08
5,O=C1c2ccccc2-c2c1c1ccccc1c(=O)n2C[C@@H](O)CO,4.47
6,C[C@@H](O)Cn1c2c(c3ccccc3c1=O)C(=O)c1ccccc1-2,5.52

# Tested on: SF-539
# Assay: Antiproliferative activity against human SF539 cells by SRB assay
# Assay type: functional
# Procedure, shortened: as §1
row,SMILES,GI50 [µM]
1,O=C1c2ccccc2-c2c1c1ccccc1c(=O)n2C[C@@H](O)[C@H](O)[C@H](O)CO,7.59
2,O=C1c2ccccc2-c2c1c1ccccc1c(=O)n2C[C@@H](O)[C@@H](O)[C@H](O)CO,11.2
3,CC(CO)n1c2c(c3ccccc3c1=O)C(=O)c1ccccc1-2 (racemic),14.4
4,O=C1c2ccccc2-c2c1c1ccccc1c(=O)n2C[C@H](O)CO,7.41
5,NCC(O)Cn1c2c(c3ccccc3c1=O)C(=O)c1ccccc1-2 (racemic),0.344
6,O=C1c2ccccc2-c2c1c1ccc([N+](=O)[O-])cc1c(=O)n2C[C@H](O)[C@@H](O)[C@H](O)[C@H](O)CO,2.61
7,O=C1c2ccccc2-c2c1c1ccccc1c(=O)n2C[C@@H](O)CO,5.72
8,C[C@@H](O)Cn1c2c(c3ccccc3c1=O)C(=O)c1ccccc1-2,6.31

# Tested on: UACC-62
# Assay: Antiproliferative activity against human UACC62 cells by SRB assay
# Assay type: functional
# Procedure, shortened: as §1
row,SMILES,GI50 [µM]
1,O=C1c2ccccc2-c2c1c1ccccc1c(=O)n2C[C@@H](O)[C@H](O)[C@H](O)CO,7.41
2,O=C1c2ccccc2-c2c1c1ccccc1c(=O)n2C[C@@H](O)[C@@H](O)[C@H](O)CO,6.31
3,CC(CO)n1c2c(c3ccccc3c1=O)C(=O)c1ccccc1-2 (racemic),11.7
4,O=C1c2ccccc2-c2c1c1ccccc1c(=O)n2C[C@H](O)CO,5.37
5,NCC(O)Cn1c2c(c3ccccc3c1=O)C(=O)c1ccccc1-2 (racemic),0.318
6,O=C1c2ccccc2-c2c1c1ccc([N+](=O)[O-])cc1c(=O)n2C[C@H](O)[C@@H](O)[C@H](O)[C@H](O)CO,2.98
7,O=C1c2ccccc2-c2c1c1ccccc1c(=O)n2C[C@@H](O)CO,4.36
8,C[C@@H](O)Cn1c2c(c3ccccc3c1=O)C(=O)c1ccccc1-2,10.2

# Tested on: OVCAR-3
# Assay: Antiproliferative activity against human OVCAR3 cells by SRB assay
# Assay type: functional
# Procedure, shortened: as §1
row,SMILES,GI50 [µM]
1,O=C1c2ccccc2-c2c1c1ccccc1c(=O)n2C[C@@H](O)[C@H](O)[C@H](O)CO,> 100
2,O=C1c2ccccc2-c2c1c1ccccc1c(=O)n2C[C@@H](O)[C@@H](O)[C@H](O)CO,13.2
3,CC(CO)n1c2c(c3ccccc3c1=O)C(=O)c1ccccc1-2 (racemic),25.7
4,O=C1c2ccccc2-c2c1c1ccccc1c(=O)n2C[C@H](O)CO,14.5
5,NCC(O)Cn1c2c(c3ccccc3c1=O)C(=O)c1ccccc1-2 (racemic),1.32
6,O=C1c2ccccc2-c2c1c1ccc([N+](=O)[O-])cc1c(=O)n2C[C@H](O)[C@@H](O)[C@H](O)[C@H](O)CO,4.26
7,O=C1c2ccccc2-c2c1c1ccccc1c(=O)n2C[C@@H](O)CO,16.1
8,C[C@@H](O)Cn1c2c(c3ccccc3c1=O)C(=O)c1ccccc1-2,21.4

# Tested on: SN12C
# Assay: Antiproliferative activity against human SN12C cells by SRB assay
# Assay type: functional
# Procedure, shortened: as §1
row,SMILES,GI50 [µM]
1,O=C1c2ccccc2-c2c1c1ccccc1c(=O)n2C[C@@H](O)[C@H](O)[C@H](O)CO,20
2,O=C1c2ccccc2-c2c1c1ccccc1c(=O)n2C[C@@H](O)[C@@H](O)[C@H](O)CO,5.01
3,CC(CO)n1c2c(c3ccccc3c1=O)C(=O)c1ccccc1-2 (racemic),37.1
4,O=C1c2ccccc2-c2c1c1ccccc1c(=O)n2C[C@H](O)CO,6.92
5,NCC(O)Cn1c2c(c3ccccc3c1=O)C(=O)c1ccccc1-2 (racemic),0.206
6,O=C1c2ccccc2-c2c1c1ccc([N+](=O)[O-])cc1c(=O)n2C[C@H](O)[C@@H](O)[C@H](O)[C@H](O)CO,17.7
7,O=C1c2ccccc2-c2c1c1ccccc1c(=O)n2C[C@@H](O)CO,3.77
8,C[C@@H](O)Cn1c2c(c3ccccc3c1=O)C(=O)c1ccccc1-2,9.33

# Tested on: DU-145
# Assay: Antiproliferative activity against human DU145 cells by SRB assay
# Assay type: functional
# Procedure, shortened: as §1
row,SMILES,GI50 [µM]
1,O=C1c2ccccc2-c2c1c1ccccc1c(=O)n2C[C@@H](O)[C@H](O)[C@H](O)CO,16.6
2,O=C1c2ccccc2-c2c1c1ccccc1c(=O)n2C[C@@H](O)[C@@H](O)[C@H](O)CO,3.98
3,CC(CO)n1c2c(c3ccccc3c1=O)C(=O)c1ccccc1-2 (racemic),23.7
4,O=C1c2ccccc2-c2c1c1ccccc1c(=O)n2C[C@H](O)CO,5.75
5,NCC(O)Cn1c2c(c3ccccc3c1=O)C(=O)c1ccccc1-2 (racemic),0.13
6,O=C1c2ccccc2-c2c1c1ccc([N+](=O)[O-])cc1c(=O)n2C[C@H](O)[C@@H](O)[C@H](O)[C@H](O)CO,4.76
7,O=C1c2ccccc2-c2c1c1ccccc1c(=O)n2C[C@@H](O)CO,2.34
8,C[C@@H](O)Cn1c2c(c3ccccc3c1=O)C(=O)c1ccccc1-2,8.32

# Tested on: MCF7
# Assay: Antiproliferative activity against human MCF7 cells by SRB assay
# Assay type: functional
# Procedure, shortened: as §1
row,SMILES,GI50 [µM]
1,O=C1c2ccccc2-c2c1c1ccccc1c(=O)n2C[C@@H](O)[C@H](O)[C@H](O)CO,4.57
2,O=C1c2ccccc2-c2c1c1ccccc1c(=O)n2C[C@@H](O)[C@@H](O)[C@H](O)CO,1.9
3,CC(CO)n1c2c(c3ccccc3c1=O)C(=O)c1ccccc1-2 (racemic),34.4
4,O=C1c2ccccc2-c2c1c1ccccc1c(=O)n2C[C@H](O)CO,4.9
5,NCC(O)Cn1c2c(c3ccccc3c1=O)C(=O)c1ccccc1-2 (racemic),0.198
6,O=C1c2ccccc2-c2c1c1ccc([N+](=O)[O-])cc1c(=O)n2C[C@H](O)[C@@H](O)[C@H](O)[C@H](O)CO,0.88
7,O=C1c2ccccc2-c2c1c1ccccc1c(=O)n2C[C@@H](O)CO,3.04
8,COc1cc2c3c(n(CCCN4CCOCC4)c(=O)c2cc1OC)-c1cc2c(cc1C3=O)OCO2 [INDOTECAN],0.37
9,C[C@@H](O)Cn1c2c(c3ccccc3c1=O)C(=O)c1ccccc1-2,3.23
